# An excerpt weighted towards active compounds, which were near 2.2% of everything screened.
# IMP-1 inh-1 – inhibitors of Pseudomonas aeruginosa IMP-1 metallo-beta-lactamase; AID 1556; purified IMP-1, nitrocefin hydrolysis, epi-absorbance fluorescence; hit rate 0.45% among 290,000; inhibition, % at 5.6 µM;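 active = inhibition above the mean plus 3 SD of all compounds in the same screening run, cut at about 4.5% in these data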;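 note: 0% = IMP-1 with DMSO and 100% = DMSO wells lacking enzyme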
#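 Test system: recombinant IMP-1 enzyme, purified / Medium: HEPES buffer pH 7.1 with ZnSO4 and Brij 35 / Doses: single dose, 5.6 µM / Times: 25 °C, 15 min preincubation, 25 min reaction / Detection: Epi-absorbance via hydrolysed-nitrocefin quenching of white-plate fluorescence, 480/530 nm, EDTA stop / Evaluation: percent inhibition from optical density relative to buffer-blank wells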
# VIM-2 inhibitor – blocks Pseudomonas aeruginosa VIM-2 metallo-beta-lactamase; purified VIM-2, nitrocefin hydrolysis, epi-absorbance fluorescence; inhibition, % at 5.6 µM; hit rate 0.89% among 290,000;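 active = inhibition above the mean of all tested compounds plus 3 SD, cutoff set per screening run, cut at about 7.5% in these data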;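 note: red hydrolysis product quenches plate fluorescence so inhibitors raise well fluorescence; 0% = enzyme with DMSO and 100% = DMSO without enzyme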
# Bcl-xL primary – Bcl-xL (human) inhibition; inhibition, % at 10.9 µM; Q07817; AID 2129; GST-Bcl-xL / FITC-Bim BH3 peptide fluorescence polarization; hit rate 0.7% among 320,000;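 active = inhibition above the mean of all tested compounds plus 3 SD, cutoff set per campaign, cut at about 30% in these data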;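 note: 0% = DMSO wells and 100% = unlabeled Bim-BH3 peptide competitor; inhibitors lower millipolarization by displacing the labeled peptide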
# GLD-1 RNA inh – GLD-1-TGE RNA interaction inhibition (C. elegans); purified GLD-1 + fluorescein TGE RNA, fluorescence polarization; inhibition, % at 5.96 µM; hit rate 0.44% among 320,000; AID 2280;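 active = percent inhibition above a per-plate cutoff, the plate mean of test compounds plus 3 SD, cut at about 30% in these data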;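 note: 0% = DMSO wells with GLD-1 and probe and 100% = wells lacking GLD-1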
# MEX-5 binding – C. elegans MEX-5 TCR-2 RNA binding activity | Q9XUB2 | MEX-5/FITC-TCR2 RNA binding, fluorescence polarization; active compounds read low | activity score (negative = inhibition of binding), % at 10 µM | hit rate 0.38% among 300,000 | AID 1832;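 active = inhibition past about -25% in most replicates, and total fluorescence under double the plate's negative control median, limit read from the data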;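 note: 0% = DMSO and -100% = 5 µM competing unlabeled TCR2 RNA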
# Target sequence (Q9XUB2 whole entry, looked up): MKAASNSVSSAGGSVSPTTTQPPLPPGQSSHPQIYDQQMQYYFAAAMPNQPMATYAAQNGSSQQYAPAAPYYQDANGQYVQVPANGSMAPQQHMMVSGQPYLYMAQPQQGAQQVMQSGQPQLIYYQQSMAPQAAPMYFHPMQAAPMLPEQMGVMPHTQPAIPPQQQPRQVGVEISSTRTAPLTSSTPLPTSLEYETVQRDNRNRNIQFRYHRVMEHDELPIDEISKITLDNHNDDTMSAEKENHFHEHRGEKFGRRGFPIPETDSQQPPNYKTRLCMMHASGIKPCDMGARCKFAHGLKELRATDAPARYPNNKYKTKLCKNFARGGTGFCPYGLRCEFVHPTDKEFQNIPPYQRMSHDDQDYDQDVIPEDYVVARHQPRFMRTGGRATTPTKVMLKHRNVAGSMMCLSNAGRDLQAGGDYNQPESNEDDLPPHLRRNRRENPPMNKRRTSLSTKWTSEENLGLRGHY
# EBV gp42 block – inhibitors of Epstein-Barr virus glycoprotein 42. Fluorescence polarization binding assay, mP read-out. inhibition, % (tested at 21.74 µM). hit rate 0.42% among 220,000; in the data active = inhibition above about 50%
# Target sequence (Q1HVG2 whole entry, looked up): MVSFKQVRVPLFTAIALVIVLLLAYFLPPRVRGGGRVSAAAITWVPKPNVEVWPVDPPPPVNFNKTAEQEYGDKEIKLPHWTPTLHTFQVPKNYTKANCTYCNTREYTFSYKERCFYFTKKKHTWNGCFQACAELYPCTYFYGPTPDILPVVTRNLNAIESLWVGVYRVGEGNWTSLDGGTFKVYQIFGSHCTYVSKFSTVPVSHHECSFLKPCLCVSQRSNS
# IMP-1 inh-2 – IMP-1 inhibition, counter-screen for VIM-2 inhibitors | 1,300 tested, under 10 active | AID 1856 | inhibition, % at 5.6 µM | purified IMP-1, nitrocefin hydrolysis, epi-absorbance fluorescence | shares compounds with VIM-2 inhibitor; call rule not given here;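 note: 0% = enzyme with vehicle and 100% = vehicle without enzyme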
# VIM-2 FRET inh – VIM-2 FRET inhibition, artifact counter-screen; shares compounds with VIM-2 inhibitor; purified VIM-2, CCF2 FRET substrate hydrolysis; inhibition, % at 5.6 µM; hit rate 23% among 1,300;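 active = inhibition above the mean of all tested compounds plus 3 SD, cut at about 19% in these data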;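 note: 0% = VIM-2 plus DMSO and 100% = no enzyme wells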
# TEM-1 counter – blocks E. coli TEM-1 beta-lactamase in VIM-2 selectivity screen; shares compounds with VIM-2 inhibitor; inhibition, % at 5.6 µM; Purified TEM-1, nitrocefin hydrolysis, epi-absorbance fluorescence; AID 1866; hit rate 3% among 1,300;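 active = inhibition above that campaign's mean inhibition plus 3 SD, cut at about 0.46% in these data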;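 note: 0% = TEM-1 with DMSO and 100% = TEM-1 with 100 µM potassium clavulanate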
# VIM-2 inh conf – confirmation of P. aeruginosa VIM-2 metallo-beta-lactamase inhibitors; inhibition, % at 5.6 µM; purified VIM-2, nitrocefin hydrolysis, epi-absorbance; shares compounds with VIM-2 inhibitor; AID 2187; hit rate 96% among 1,300;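 active = inhibition of the VIM-2 beta-lactamase enzyme above about 11% from the earlier first-round screen, limit read from the data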;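 note: 0% = VIM-2 with DMSO and 100% = buffer wells without enzyme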
# An asterisk follows results filed as active; . = no result given.
SMILES,IMP-1 inh-1,VIM-2 inhibitor,Bcl-xL primary,GLD-1 RNA inh,MEX-5 binding,EBV gp42 block,IMP-1 inh-2,VIM-2 FRET inh,TEM-1 counter,VIM-2 inh conf
O=S(=O)(c1ccccc1)N1CCN(CCO)CC1,-0.9,-0.8,3.5,-8.2,-0.3,.,.,.,.,.
CCN(CC)CCC(=O)Nc1cccc2c1C(=O)c1ccccc1C2=O,-0.6,33.4*,36.3*,12.9,-1.5,-4.7,-1.7,-1.2,-8.5,45.2*
COc1cc(OC)c2c(=O)c(OC)c(-c3ccc(OC)c(OC)c3)oc2c1,-2.0,16.1*,0.8,0.2,0.4,-11.6,-1.6,-6.0,-2.6,35.2*
CCOC(=O)c1c(C)[nH]c(C(=O)CN(C)CC(=O)Nc2ccccc2C(F)(F)F)c1C,.,.,3.6,3.2,.,.,.,.,.,.
COc1cc2oc3ccc(C#Cc4ccccn4)cc3c(=O)c2cc1OC,.,.,0.1,-3.8,-4.1,.,.,.,.,.
CN(C)CCCNC(=O)C(=O)NCC(c1cccs1)S(=O)(=O)c1ccc(F)cc1 (stereo not drawn),.,.,2.3,-0.3,1.0,.,.,.,.,.
Cc1ccc(C)n1-c1sc2c(c1C#N)CCCC2,-0.9,0.2,3.1,-2.4,1.4,-15.3,.,.,.,.
CC(=O)Nc1cccc(NC(=O)Cc2ccc3ccccc3c2)c1,-0.6,-0.9,5.2,0.5,0.1,.,.,.,.,.
CSc1ccc(S(=O)(=O)Nc2ccc3c4c(cccc24)CC3)cc1,-1.0,3.6,2.0,4.4,2.5,-16.9,.,.,.,.
O=C1Nc2cc(C(=O)NCCCN3CCCC3)ccc2S/C1=C\c1ccccc1,-0.2,13.8*,5.8,5.3,-4.1,.,-2.0,32.1*,-6.2,23.2*
Cc1cccc(-n2c(CCn3nc(C)c([N+](=O)[O-])c3C)n[nH]c2=S)c1,-5.1,17.4*,-4.9,0.5,-0.9,1.1,-3.6,46.4*,-7.4,30.2*
CCc1ccccc1Nc1nc(-c2cccnc2)cs1,-1.1,0.9,5.3,-1.0,-0.6,.,.,.,.,.
O=C(Nc1ccccc1F)Nc1ccccc1N1CCCCC1,-1.7,-1.8,4.4,3.6,0.3,4.2,.,.,.,.
Cc1c(OCC(=O)N2CCC(C(N)=O)CC2)ccc2c1oc(=O)c1ccccc12,-3.8,23.1*,4.7,1.9,1.5,.,-3.6,-0.7,-12.4,31.5*
CCOCCCNC(=O)/C(C#N)=C/c1ccc(-c2ccc(S(=O)(=O)N3CCOCC3)cc2)o1,-2.8,-2.3,2.8,8.6,1.0,-7.4,.,.,.,.
Cc1c(Cl)cccc1Nc1nc(NCCO)c2ccccc2n1,-2.5,-0.8,-3.6,-10.1,-1.1,.,.,.,.,.
CCc1cc(=O)oc2c(C)c(OCC(=O)NCCCn3ccnc3)ccc12,-0.1,23.1*,8.1,-6.8,3.4,.,-2.7,-1.4,-7.4,34.0*
CC(C(=O)O)c1cccc(C(=O)c2ccccc2)c1 (stereo not drawn),-4.9,17.6*,6.8,-3.9,-0.8,-1.7,-2.4,52.3*,-5.7,33.8*
Cc1cc(NC(=O)CSc2nc(=O)n3cc(Cl)ccc3n2)no1,.,.,6.3,5.6,-11.2,.,.,.,.,.
CC1=CCC(C(=O)O)(C(=O)N/N=C/c2cccs2)C(c2ccc(F)cc2)C1 (stereo not drawn),0.4,3.8,4.6,-2.5,-0.9,-3.1,.,.,.,.
O=C(NCc1ccccc1)c1sc(=S)n2c1[nH]c(=O)c1ccccc12,-1.8,-0.7,9.0,11.7,-0.2,27.6,.,.,.,.
CC1=CCC(C(=O)O)(C(=O)N/N=C/c2cccs2)C(c2ccc([N+](=O)[O-])cc2)C1 (stereo not drawn),-4.2,31.0*,5.4,3.2,-3.5,5.9,-4.0,8.5,-5.5,6.8
Cc1c(CN2CCC(n3nccc3NC(=O)C3CC3)CC2)[nH]c2ccccc12,-2.7,-5.3,3.9,-10.6,-2.8,.,.,.,.,.
COc1cc2cccc(OC)c(=O)c2c(O)c1OC,-2.4,1.3,3.1,-7.8,2.2,0.9,.,.,.,.
CCc1cc(=O)oc2c3c(cc(OCC(=O)NCCCn4ccnc4)c12)OC(C)(C)CC3,-3.8,45.7*,-1.0,1.6,4.2,.,-2.6,-9.5,-1.8,54.5*
SMILES,IMP-1 inh-1,VIM-2 inhibitor,Bcl-xL primary,GLD-1 RNA inh,MEX-5 binding,EBV gp42 block,IMP-1 inh-2,VIM-2 FRET inh,TEM-1 counter,VIM-2 inh conf
COc1cccc(N(CC(=O)NC2CCCCC2)C(=O)CCCC(=O)Nc2ccccn2)c1,-1.2,-0.9,1.4,3.5,0.9,.,.,.,.,.
CCCCN1C(=O)C(=O)N(CC(=O)Nc2ccc(OC(F)(F)F)cc2)C1=O,.,.,.,3.1,.,.,.,.,.,.
S=c1[nH]nc(C2CC2)n1Cc1ccco1,1.9,25.4*,-1.5,5.4,0.8,9.5,-3.5,56.0*,-7.2,35.6*
Cc1cc(C)c(S(=O)(=O)N2CCCC(C(=O)NCc3ccccn3)C2)c(C)c1 (stereo not drawn),-5.3,-3.3,5.2,1.8,0.7,.,.,.,.,.
COc1ccc(C2=Nn3c(nnc3-c3ccncc3)SC2)cc1OC,0.6,63.9*,7.6,3.0,-2.4,7.1,-2.1,0.1,-4.4,75.2*
CC1CCCC(C)N1C(=O)COC(=O)c1ccc(Br)o1 (stereo not drawn),.,.,.,7.1,.,.,.,.,.,.
Cc1cc(Nc2ccccc2C(=O)O)nc2nc3ccccc3c(=O)n12,0.7,-1.9,2.7,1.9,2.2,-4.2,.,.,.,.
CCc1cc(=O)oc2cc(C)cc(OCC(=O)NCCCN3CCOCC3)c12,-0.8,14.2*,0.9,0.1,0.7,.,-2.6,-1.1,-6.0,22.0*
CCOc1ccccc1NC(=O)C(OC(=O)c1cnccn1)c1ccccc1 (stereo not drawn),.,.,-1.4,5.9,-0.1,.,.,.,.,.
Cc1nc(N2CCCC2)c2ccsc2n1,3.3,13.8*,-2.1,-4.0,4.2,-9.3,-2.2,1.2,-0.3,14.8*
CC1=C(C(=O)O)N2C(=O)C(NC(=O)c3nn(C)cc3[N+](=O)[O-])C2SC1 (stereo not drawn),-0.2,15.4*,1.7,1.0,1.9,-18.4,-3.0,33.4*,-4.7,21.1*
N#C/C(=C(/O)CCl)c1nc2ccccc2[nH]1,0.3,49.7*,22.7,1.4,-2.5,25.5,-2.7,-12.2,-6.8,35.8*

# High-throughput results deposited in PubChem by several laboratories.
